Experimental data as given in ChEMBL document CHEMBL4346746, “Inhibition of 3-phosphoglycerate dehydrogenase (PHGDH) by indole amides abrogates de novo serine synthesis in cancer cells” (Bioorg Med Chem Lett, 2019).
pIC50: −log10 of the molar value. One block for each compound: values may come before it. Activity calls are given as the source filed them. The calls are words filed in the database; no cut-off is given here.

Tests used:
in vitro = details: PAMPA, pH 5
[1] = target: T1, D-3-phosphoglycerate dehydrogenase (Homo sapiens, UniProt O43175); assay: Inhibition of PHGDH (unknown origin) using 11 nM of PHGDH and 3-PG as substrate incubated for 20 mins in presence of NAD+, PSAT1, PSPH by diaphorase and resazurin dye based fluorescence assay
T1 sequence (O43175 whole entry): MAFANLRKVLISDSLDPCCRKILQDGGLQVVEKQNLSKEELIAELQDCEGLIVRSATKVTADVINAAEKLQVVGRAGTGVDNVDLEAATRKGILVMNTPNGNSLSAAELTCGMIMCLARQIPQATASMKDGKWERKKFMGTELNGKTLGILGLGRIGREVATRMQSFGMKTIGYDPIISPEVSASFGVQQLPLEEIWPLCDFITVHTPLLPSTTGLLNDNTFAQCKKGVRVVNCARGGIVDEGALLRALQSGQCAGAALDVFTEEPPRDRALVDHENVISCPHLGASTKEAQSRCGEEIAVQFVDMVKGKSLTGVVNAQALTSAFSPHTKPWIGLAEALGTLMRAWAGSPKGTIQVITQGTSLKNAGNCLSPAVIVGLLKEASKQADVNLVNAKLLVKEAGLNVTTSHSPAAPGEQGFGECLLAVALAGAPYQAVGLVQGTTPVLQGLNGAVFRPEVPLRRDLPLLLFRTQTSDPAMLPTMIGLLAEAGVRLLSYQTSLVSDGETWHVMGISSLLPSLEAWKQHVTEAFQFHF

[2] = target: T1, D-3-phosphoglycerate dehydrogenase; assay: Inhibition of PHGDH (unknown origin) using 140 nM of PHGDH and 3-PG as substrate incubated for 20 mins in presence of NAD+, PSAT1, PSPH by diaphorase and resazurin dye based fluorescence assay
[3] = target: T2, D-3-phosphoglycerate dehydrogenase (Homo sapiens) (UniProt O43175); assay: Inhibition of PHGDH-mediated serine synthesis in human Carney cells in serine free medium at uM preincubated for 1 hr followed by 13C6 labelled glucose addition and measured after 2 hrs by LC/MS analysis based 13C6-Glucose tracing assay relative control; format: cell-based; details: concentration not given here
T2 sequence (whole entry): T1 sequence (O43175 whole entry)
In short: (§1)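 Carney cells were pretreated with inhibitor for 1 h in the presence of 12C3-serine, then washed. They were labelled with 13C6-glucose medium for 2 h with inhibitor still present. 13C incorporation into serine was read by LC-MS; 3-PG and pyruvate labelling were also monitored.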

[4] = target: T2, D-3-phosphoglycerate dehydrogenase (Homo sapiens); assay: Inhibition of PHGDH-mediated serine synthesis in human Carney cells in serine free medium at 1 uM preincubated for 1 hr followed by 13C6 labelled glucose addition and measured after 2 hrs by LC/MS analysis based 13C6-Glucose tracing assay relative control; format: cell-based
In short: as §1

[5] = Effect on pyruvate level in human Carney cells in serine free medium assessed as 13C-labeling of pyruvate at 0.1 to 10 uM preincubated for 1 hr followed by 13C6 labelled glucose addition and measured after 2 hrs by LC/MS analysis; format: ADME, cell-based
In short: (§2)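 Carney cells were pretreated with inhibitor for 1 h in the presence of 12C3-serine, then washed. They were labeled with 13C6-glucose medium for 2 h with inhibitor still present. Label incorporation into 3-PG and pyruvate was measured by LC-MS, alongside serine labeling as the pathway read-out.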

Homo sapiens = species on record: Homo sapiens; assay: Antiproliferative activity against human Carney cells in serine free medium at 2 uM with media and test compound change for every 2 days and measured every 6 hrs by automated microscopic method; format: functional, cell-based
[6] = Effect on 3-PG level in human Carney cells in serine free medium assessed as 13C-labeling of 3-PG at 0.1 to 10 uM preincubated for 1 hr followed by 13C6 labelled glucose addition and measured after 2 hrs by LC/MS analysis; format: ADME, cell-based
In short: as §2

[7] = Lipophilicity, log D of the compound at pH 7.4 by HPLC analysis; format: physicochemical; details: buffer
[8] = Efflux ratio of apparent permeability across basolateral to apical over apical to basolateral side in MDCK cells overexpressing MDR1; format: ADME, cell-based, Canis lupus familiaris; details: dog
[9] = Apparent permeability across apical to basolateral side in MDCK cells overexpressing MDR1; format: ADME, cell-based, Canis lupus familiaris; details: dog
[10] = target: T3, Malate dehydrogenase, cytoplasmic (Homo sapiens, UniProt P40925); assay: Inhibition of recombinant human MDH1 expressed in Escherichia coli using malate as substrate incubated for 30 mins followed by substrate addition
T3 sequence (P40925 whole entry): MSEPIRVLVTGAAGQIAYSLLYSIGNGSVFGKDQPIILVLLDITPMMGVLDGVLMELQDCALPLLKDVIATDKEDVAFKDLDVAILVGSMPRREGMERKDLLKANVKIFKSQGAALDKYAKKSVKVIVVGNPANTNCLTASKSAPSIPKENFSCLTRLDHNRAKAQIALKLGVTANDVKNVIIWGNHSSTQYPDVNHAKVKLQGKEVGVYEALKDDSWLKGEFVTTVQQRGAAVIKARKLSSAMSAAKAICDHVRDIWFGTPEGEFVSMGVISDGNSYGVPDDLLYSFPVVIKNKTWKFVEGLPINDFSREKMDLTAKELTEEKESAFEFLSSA

[11] = Effect on 3-PG level in human Carney cells in serine free medium assessed as 13C-labeling of 3-PG at 1 to 40 uM preincubated for 1 hr followed by 13C6 labelled glucose addition and measured after 2 hrs by LC/MS analysis; format: ADME, cell-based
In short: as §2

[12] = target: T2, D-3-phosphoglycerate dehydrogenase (Homo sapiens); assay: Mixed type inhibition of PHGDH (unknown origin) assessed as decrease in substrate Vmax 3-PG as substrate incubated for 20 mins in presence of , PSAT1, PSPH and varying NAD+ by diaphorase and resazurin dye based fluorescence assay
[13] = target: T2, D-3-phosphoglycerate dehydrogenase (Homo sapiens); assay: Mixed type inhibition of PHGDH (unknown origin) assessed as rightward shift in substrate Km using 3-PG as substrate incubated for 20 mins in presence of , PSAT1, PSPH and varying NAD+ by diaphorase and resazurin dye based fluorescence assay
[14] = target: T2, D-3-phosphoglycerate dehydrogenase (Homo sapiens); assay: Inhibition of PHGDH-mediated serine synthesis in human Carney cells in serine free medium up to 40 uM preincubated for 1 hr followed by 13C6 labelled glucose addition and measured after 2 hrs by LC/MS analysis based 13C6-Glucose tracing assay; format: cell-based
In short: as §1

[15] = target: L-lactate dehydrogenase A chain (Homo sapiens, UniProt P00338); assay: Inhibition of recombinant human LDHA expressed in Escherichia coli using lactate as substrate incubated for 30 mins followed by substrate addition
[16] = target: Isocitrate dehydrogenase [NADP] cytoplasmic (Homo sapiens, UniProt O75874); assay: Inhibition of recombinant human IDH1 expressed in Escherichia coli using isocitrate as substrate incubated for 30 mins followed by substrate addition
[17] = target: T2, D-3-phosphoglycerate dehydrogenase (Homo sapiens); assay: Inhibition of PHGDH-mediated serine synthesis in human Carney cells in serine free medium at 10 uM preincubated for 1 hr followed by 13C6 labelled glucose addition and measured after 2 hrs by LC/MS analysis based 13C6-Glucose tracing assay relative control; format: cell-based
In short: as §1

[18] = Effect on pyruvate level in human Carney cells in serine free medium assessed as 13C-labeling of pyruvate at 0.1 to 20 uM preincubated for 1 hr followed by 13C6 labelled glucose addition and measured after 2 hrs by LC/MS analysis; format: ADME, cell-based
In short: as §2

[19] = Effect on 3-PG level in human Carney cells in serine free medium assessed as 13C-labeling of 3-PG at 0.1 to 20 uM preincubated for 1 hr followed by 13C6 labelled glucose addition and measured after 2 hrs by LC/MS analysis; format: ADME, cell-based
In short: as §2

[20] = target: T1, D-3-phosphoglycerate dehydrogenase; assay: Inhibition of PHGDH (unknown origin)
[21] = target: T2, D-3-phosphoglycerate dehydrogenase (Homo sapiens); assay: Inhibition of PHGDH-mediated serine synthesis in human Carney cells in serine free medium preincubated for 1 hr followed by 13C6 labelled glucose addition and measured after 2 hrs by LC/MS analysis based 13C6-Glucose tracing assay relative control; format: cell-based
In short: as §1

[22] = target: T2, D-3-phosphoglycerate dehydrogenase (Homo sapiens); assay: Inhibition of PHGDH-mediated serine synthesis in human Carney cells in serine free medium at 1 to 40 uM preincubated for […] followed by 13C6 labelled glucose addition and measured after 2 hrs by LC/MS analysis based 13C6-Glucose tracing assay relative control; format: cell-based
[23] = target: T2, D-3-phosphoglycerate dehydrogenase (Homo sapiens); assay: Inhibition of PHGDH-mediated serine synthesis in human Carney cells in serine free medium at 40 uM preincubated for 1 hr followed by 13C6 labelled glucose addition and measured after 2 hrs by LC/MS analysis based 13C6-Glucose tracing assay relative control; format: cell-based
In short: as §1

[24] = Effect on pyruvate level in human Carney cells in serine free medium assessed as 13C-labeling of pyruvate at 1 to 40 uM preincubated for 1 hr followed by 13C6 labelled glucose addition and measured after 2 hrs by LC/MS analysis; format: ADME, cell-based
In short: as §2

Isocitrate dehydrogenase [NADP] cytoplasmic, sequence (O75874 whole entry): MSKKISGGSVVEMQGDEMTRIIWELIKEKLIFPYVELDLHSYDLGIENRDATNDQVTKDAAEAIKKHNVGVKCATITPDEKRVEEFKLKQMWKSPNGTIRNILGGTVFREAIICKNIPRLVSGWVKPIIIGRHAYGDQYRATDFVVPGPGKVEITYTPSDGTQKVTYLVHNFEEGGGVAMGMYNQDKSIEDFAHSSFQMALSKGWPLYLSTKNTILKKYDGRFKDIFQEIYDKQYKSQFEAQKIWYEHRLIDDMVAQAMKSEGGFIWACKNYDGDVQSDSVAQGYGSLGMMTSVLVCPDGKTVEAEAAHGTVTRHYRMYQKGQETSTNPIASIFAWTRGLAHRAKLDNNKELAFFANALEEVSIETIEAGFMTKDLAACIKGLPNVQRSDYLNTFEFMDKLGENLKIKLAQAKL

SMILES: Cn1c(C(=O)NC2(c3ccc(C(=O)O)c(F)c3)COC2)cc2c(Cl)c(Cl)ccc21
- Papp at 10 µM (in vitro): 15.2 ×10⁻⁶ cm/s
- pIC50 [1]: 7.43

SMILES: CONC(=O)Cc1ccc(C2(NC(=O)c3cc4c(Cl)c(Cl)ccc4n3C)COC2)cc1
- pIC50 [2]: 6.54

- pIC50 [2]: 6.00
SMILES: Cn1c(C(=O)NC2(c3ccc([C@H](O)c4cccnc4)cc3)COC2)cc2c(Cl)c(Cl)ccc21

SMILES: Cn1c(C(=O)NC2(c3ccc(C(=O)O)nc3)COC2)cc2c(Cl)c(Cl)ccc21
- pIC50 [2]: 4.66

SMILES: CC(=O)OC(C)OC(=O)C(c1ccc(C2(NC(=O)c3cc4c(Cl)c(Cl)ccc4n3C)COC2)cc1)c1cccnc1 (stereo not given)
- pIC50 [2]: 5.84
- inhibition [3]: 40%
- inhibition [4]: < 100%
- Activity [5]: Non-Toxic
- Activity (Homo sapiens): Active
- Activity [6]: Non-Toxic

SMILES: COc1cc2c(cc1Cl)cc(C(=O)N[C@H](C)c1ccc(C(=O)O)cc1)n2C
- pIC50 [2]: 6.63
- logD [7]: 1.67
- Ratio [8]: 1.3
- Papp [9]: 1.4 ×10⁻⁶ cm/s

SMILES: Cn1c(CNC2(c3ccc(C(=O)O)cc3)COC2)cc2c(Cl)c(Cl)ccc21
- pIC50 [2]: 3.68

SMILES: COc1cc2c(cc1Cl)cc(C(=O)NC(CN)c1ccc(C(=O)O)cc1)n2C (stereo not given)
- pIC50 [2]: 4.63

SMILES: Cn1c(C(=O)NC2(c3ccc(CC(=O)NS(C)(=O)=O)cc3)COC2)cc2c(Cl)c(Cl)ccc21
- pIC50 [1]: 6.36

- pIC50 [10]: < 5.00
- inhibition [12]: Active
- inhibition [13]: Active
- inhibition [14]: inactive
- pIC50 [15]: < 5.00
- pIC50 [16]: < 5.00
SMILES: O=C1NC[C@@H](COc2cc3[nH]c(C(=O)N[C@H](CO)c4ccc(C(=O)O)cc4)cc3cc2Cl)O1
- Activity [11]: Non-Toxic

SMILES: COc1cc2c(cc1Cl)cc(C(=O)NC(CO)c1ccc(C(=O)O)cc1)n2C (stereo not given)
- pIC50 [2]: 6.63

SMILES: Cn1c(C(=O)NC2(c3ccc(C(C(=O)O)c4cccnc4)cc3)COC2)cc2c(Cl)c(Cl)ccc21 (racemic)
- pIC50 [10]: < 5.00
- inhibition [17]: 90%
- Activity (Homo sapiens): Active
- Activity [18]: Non-Toxic
- Activity [19]: Non-Toxic
- pIC50 [16]: < 5.00

SMILES: C#CSc1c(NC(=O)c2ccco2)sc(C(=O)OCC)c1C
- pIC50 [20]: 4.48

SMILES: Cn1c(C(=O)NC2(c3ccc(C(CC(=O)O)c4cccnc4)cc3)COC2)cc2c(Cl)c(Cl)ccc21 (stereo not given)
- pIC50 [1]: 7.60

SMILES: Cn1c(C(=O)NC2(c3ccc(CC(=O)O)c(F)c3)COC2)cc2c(Cl)c(Cl)ccc21
- pIC50 [1]: 7.47

- pIC50 [10]: < 5.00
- pIC50 [2]: 6.43
- pIC50 [15]: < 5.00
- pIC50 [16]: < 5.00
SMILES: Cn1c(C(=O)NC2(c3ccc([C@@H](O)c4cccnc4)cc3)COC2)cc2c(Cl)c(Cl)ccc21

SMILES: Cn1c(C(=O)NC2(c3ccc(C(=O)O)cc3)COC2)cc2c(Cl)c(Cl)ccc21
- inhibition [21]: Dose-dependent effect
- Activity [11]: Non-Toxic
- inhibition [17]: 40%
- inhibition [22]: Active
- inhibition [23]: 100%
- Activity [24]: Non-Toxic

SMILES: CCOC(=O)C(c1ccc(C2(NC(=O)c3cc4c(Cl)c(Cl)ccc4n3C)COC2)cc1)c1cccnc1 (stereo not given)
- pIC50 [2]: 5.88
- inhibition [17]: 70%
- Activity [5]: Non-Toxic
- Activity [6]: Non-Toxic

SMILES: Cn1c(C(=O)NC2(c3ccc(CO)cc3)COC2)cc2c(Cl)c(Cl)ccc21
- pIC50 [2]: 5.80
